SUMO HTRF inh: blocks human SUMOylation mediated by UBC9 | inhibition, % at 35 µM | P63279 | HTRF SUMOylation assay, SAE1/SAE2 + UBC9, in vitro | 290,000 compounds, 0.36% hits; in the data active means inhibition above about 50%, passing the limit was not always enough
Target sequence (P63279 whole entry, looked up): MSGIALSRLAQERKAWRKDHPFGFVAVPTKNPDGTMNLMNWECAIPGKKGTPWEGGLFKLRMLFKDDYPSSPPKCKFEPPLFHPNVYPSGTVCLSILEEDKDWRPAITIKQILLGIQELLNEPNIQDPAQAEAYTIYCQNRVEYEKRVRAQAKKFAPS
SUMO Mot1 rescue: SUMOylation pathway inhibition by Mot1-301 growth rescue; growth rescue, % at 18.8 µM; 320,000 compounds, 1% hits; S. cerevisiae Mot1-301 growth rescue, ATP luminescence, 38.5C; percent above DMSO median, 100 means doubled; AID 2716;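 active means every valid replicate shows activation above 250% relative to neutral control wells; inactive means the rest, any valid replicate at or below 250%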
NALP1 inh: inhibitors of NALP1 inflammasome in yeast. S. cerevisiae NALP1/ASC/caspase-1 growth, X-gal OD620, 72 h. inhibition, % at 10 µM. 280,000 compounds, 0.61% hits; in the data active means inhibition mostly above about 24%, no sharp cut-off; inactive means mostly below about 32%
VIM-2 inh: blocks Pseudomonas aeruginosa VIM-2 metallo-beta-lactamase. purified VIM-2, nitrocefin hydrolysis, epi-absorbance fluorescence. inhibition, % at 5.6 µM. 290,000 compounds, 0.89% hits. AID 1527;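 active means inhibition above the mean of all tested compounds plus 3 SD, cutoff set per screening run, cut at about 7.5% in these data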;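 further: red hydrolysis product quenches plate fluorescence so inhibitors raise well fluorescence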
FID counter: counter-screen for HCV NS3 helicase inhibitors: DNA intercalator displacement; DNA fluorescent intercalator displacement, fluorescence; inhibition, % at 7.9 µM; 290,000 compounds, 0.17% hits; AID 1845; in the data active means inhibition above about 37%;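 further: higher means more ethidium bromide displaced from hairpin DNA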
IMP-1 inh-1: blocks Pseudomonas aeruginosa IMP-1 metallo-beta-lactamase | inhibition, % at 5.6 µM | purified IMP-1, nitrocefin hydrolysis, epi-absorbance fluorescence | 290,000 compounds, 0.45% hits | AID 1556;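 active means inhibition above the mean plus 3 SD of all compounds in the same screening run, cut at about 4.5% in these data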
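Test system: recombinant IMP-1 enzyme, purified / Medium: HEPES buffer pH 7.1 with ZnSO4 and Brij 35 / Doses: single dose, 5.6 µM / Times: 25 °C, 15 min preincubation, 25 min reaction / Detection: Epi-absorbance via hydrolysed-nitrocefin quenching of white-plate fluorescence, 480/530 nm, EDTA stop / Evaluation: percent inhibition from optical density relative to buffer-blank wells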
IMP-1 inh-2: selectivity counter-screen for VIM-2 inhibitors: IMP-1 metallo-beta-lactamase inhibitors; shares compounds with VIM-2 inh; purified IMP-1, nitrocefin hydrolysis, epi-absorbance fluorescence; inhibition, % at 5.6 µM; 1,300 tested, under 10 active; AID 1856; call rule not given here
VIM-2 FRET inh: counter-screen for VIM-2 inhibitors: epi-absorbance artifacts via FRET. shares compounds with VIM-2 inh. purified VIM-2, CCF2 FRET substrate hydrolysis. inhibition, % at 5.6 µM. 1,300 compounds, 23% hits;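 active means inhibition above the mean of all tested compounds plus 3 SD, cut at about 19% in these data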
TEM-1 counter: selectivity counter-screen for VIM-2 inhibitors: E. coli TEM-1 inhibitors. shares compounds with VIM-2 inh. Purified TEM-1, nitrocefin hydrolysis, epi-absorbance fluorescence. inhibition, % at 5.6 µM. 1,300 compounds, 3% hits. AID 1866;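 active means inhibition above that campaign's mean inhibition plus 3 SD, cut at about 0.46% in these data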
Target sequence (P62593 whole entry, looked up): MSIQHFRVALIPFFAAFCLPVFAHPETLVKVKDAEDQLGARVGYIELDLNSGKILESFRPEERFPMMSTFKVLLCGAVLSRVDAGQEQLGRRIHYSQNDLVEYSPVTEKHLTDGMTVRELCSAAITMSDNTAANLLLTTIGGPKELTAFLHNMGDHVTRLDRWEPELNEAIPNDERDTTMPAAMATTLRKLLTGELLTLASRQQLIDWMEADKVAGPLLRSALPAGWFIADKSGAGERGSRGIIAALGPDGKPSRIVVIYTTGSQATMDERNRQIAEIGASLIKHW
VIM-2 confirm 2: confirmation of P. aeruginosa VIM-2 metallo-beta-lactamase inhibitors. shares compounds with VIM-2 inh. purified VIM-2, nitrocefin hydrolysis, epi-absorbance. inhibition, % at 5.6 µM. 1,300 compounds, 96% hits. AID 2187;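 active means inhibition of the VIM-2 beta-lactamase enzyme above about 11% from the earlier first-round screen, limit read from the data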
Each line names hits and unclear results; the compound was inactive in the other large screens (follow-up assays come after a bar, where shown). Sampled rows, rich in hits. Any-hit rate of the full collection: about 2.9%.

CCCNC(=O)c1noc2c1CCc1ccccc1-2	none
COc1ccc(-c2cc(C(F)(F)F)c3c(N)c(C(=O)NCCSC)sc3n2)cc1	none
FC(F)(F)c1ccccc1-n1ccnc1	none (no result: SUMO HTRF inh, NALP1 inh, VIM-2 inh, FID counter, IMP-1 inh-1)
Cc1c(Cl)cccc1-c1ccc(/C=N/n2cnnc2)o1	VIM-2 inh 32 | IMP-1 inh-2 inactive | VIM-2 FRET inh inactive | TEM-1 counter inactive | VIM-2 confirm 2 53
COc1ccc(/C=C2/Sc3ccc(C(=O)NCCCN4CCOCC4)cc3NC2=O)cc1OC	VIM-2 inh 22 | IMP-1 inh-2 inactive | VIM-2 FRET inh 19 | TEM-1 counter inactive | VIM-2 confirm 2 25
CCN1CCCC1CNC(=O)c1ccc2c(c1)NC(=O)/C(=C\c1ccc(OC)c(OC)c1)S2 (centres undefined)	VIM-2 inh 21 | IMP-1 inh-2 inactive | VIM-2 FRET inh inactive | TEM-1 counter inactive | VIM-2 confirm 2 24
CCCCc1n[nH]c(=S)n1Cc1ccc(Cl)cc1	VIM-2 inh 15 | IMP-1 inh-2 inactive | VIM-2 FRET inh 25 | TEM-1 counter inactive | VIM-2 confirm 2 18
Cc1ccc(-c2nnc(SCC#CCOC(=O)c3ccco3)o2)cc1	none
Cc1ccc(C(=O)NC(=S)N2CCN(c3cc(C)ccc3C)CC2)cc1	none
Cc1c(C)c2c(OCC(=O)Nc3cccnc3)cc3c(c2oc1=O)CCC(C)(C)O3	VIM-2 inh 41.5 | IMP-1 inh-2 inactive | VIM-2 FRET inh inactive | TEM-1 counter inactive | VIM-2 confirm 2 51.9
O=C(NCc1cccnc1)C(=O)NCC1OCCCN1S(=O)(=O)c1ccccc1 (centres undefined)	none
Clc1ccccc1-c1ccc(/C=N/n2cnnc2)o1	VIM-2 inh 21 | IMP-1 inh-2 inactive | VIM-2 FRET inh inactive | TEM-1 counter inactive | VIM-2 confirm 2 42
Cc1ccc(NC(=O)CCN2C(=O)c3cccc([N+](=O)[O-])c3C2=O)c(Br)c1	none
COc1ccc(NC(=O)C2CCCN(CCCc3ccccc3)C2)cc1OCC(C)C (centres undefined)	none
Cc1c(OCC(=O)NC2CCN(Cc3ccccc3)CC2)ccc2c3c(c(=O)oc12)CCC3	VIM-2 inh 36 | IMP-1 inh-2 inactive | VIM-2 FRET inh inactive | TEM-1 counter inactive | VIM-2 confirm 2 45
CCN1CCN(c2cc(N3CCN(C(=O)c4ccco4)CC3)c3c4c(onc24)-c2ccccc2C3=O)CC1	VIM-2 inh 23 | IMP-1 inh-2 inactive | VIM-2 FRET inh inactive | TEM-1 counter inactive | VIM-2 confirm 2 21
CCCc1cc(=O)oc2cc(OCC(=O)NCCCn3ccnc3)c(Cl)cc12	VIM-2 inh 19 | IMP-1 inh-2 inactive | VIM-2 FRET inh inactive | TEM-1 counter inactive | VIM-2 confirm 2 30
CC(=O)Nc1ccc2c(CSc3nnc(N)s3)cc(=O)oc2c1	VIM-2 inh 21.0 | IMP-1 inh-2 inactive | VIM-2 FRET inh inactive | TEM-1 counter inactive | VIM-2 confirm 2 inactive
CCN(CC)S(=O)(=O)c1ccc(C(=O)NCc2ccc3[nH]c4c(c3c2)CCCC4)cc1	VIM-2 inh 14 | IMP-1 inh-2 inactive | VIM-2 FRET inh 28 | TEM-1 counter inactive | VIM-2 confirm 2 20
CCCCn1c2ccccc2c2nnc(SCCN3CCCCC3)nc21	VIM-2 inh 13 (no result: SUMO Mot1 rescue) | IMP-1 inh-2 inactive | VIM-2 FRET inh inactive | TEM-1 counter inactive | VIM-2 confirm 2 19
CC(NC(=O)CNC(=O)C1CCCCC1)c1cccc(Cl)c1 (centres undefined)	none
Cc1oc2c(C)c3oc(=O)c(CCC(=O)NCCCn4ccnc4)c(C)c3cc2c1C	VIM-2 inh 24 | IMP-1 inh-2 inactive | VIM-2 FRET inh inactive | TEM-1 counter inactive | VIM-2 confirm 2 30
CCOc1ccc(C(=O)CCC(=O)N2CCN(c3ccc(O)cc3)CC2)cc1	none (no result: SUMO HTRF inh, NALP1 inh, VIM-2 inh, FID counter, IMP-1 inh-1)
CC1CC(C)CN(CCCNC(=O)C2CCN(c3ncnc4c3sc3cccc(F)c34)CC2)C1 (centres undefined)	VIM-2 inh 25 (no result: NALP1 inh) | IMP-1 inh-2 inactive | VIM-2 FRET inh inactive | TEM-1 counter inactive | VIM-2 confirm 2 36
COc1ccc(NC(C)(C)c2nnnn2-c2c(C)cccc2C)cc1	none
COc1ccc(/C=C2/SC(c3ccc(C)cc3)=NC2=O)cc1OC	VIM-2 inh 15 | IMP-1 inh-2 9.4 | VIM-2 FRET inh inactive | TEM-1 counter 20 | VIM-2 confirm 2 14
Nc1nnc(CC(=O)N/N=C/c2cccc([N+](=O)[O-])c2)s1	none
CC1=C(C)CC(C(=O)NC2CCCC2)C(C(=O)O)C1 (centres undefined)	none (no result: SUMO Mot1 rescue)
O=S(=O)(NCCOc1ccccc1)c1ccc2ccccc2c1	none
Cc1c(OCC(=O)N[C@@H](CSCc2ccccc2)C(=O)O)ccc2c3c(c(=O)oc12)CCC3	VIM-2 inh 13 (no result: SUMO Mot1 rescue) | IMP-1 inh-2 inactive | VIM-2 FRET inh inactive | TEM-1 counter inactive | VIM-2 confirm 2 19
Cc1cc(C)n(Cc2ccc(C(=O)N/N=C/c3ccc(-c4ccc([N+](=O)[O-])cc4)o3)o2)n1	VIM-2 inh 42 (no result: SUMO HTRF inh) | IMP-1 inh-2 inactive | VIM-2 FRET inh inactive | TEM-1 counter 13 | VIM-2 confirm 2 14
Cc1cc(=O)[nH]c2ccc(S(=O)(=O)N3CCOCC3)cc12	none
COc1ccc(NC2CCCN(C(=O)CCC3=NNC(=O)CC3)C2)cc1 (centres undefined)	none
CCN1CCN(c2ccc(N=Cc3ccc(O)cc3O)cc2)CC1	VIM-2 inh 27 (no result: SUMO Mot1 rescue) | IMP-1 inh-2 inactive | VIM-2 FRET inh inactive | TEM-1 counter inactive | VIM-2 confirm 2 45
O=C(Cn1cnc([N+](=O)[O-])n1)N/N=C/c1cc(Cl)ccc1O	none
Cc1ccc(Cn2ncc3c(NN)ncnc32)cc1	VIM-2 inh 41 | IMP-1 inh-2 inactive | VIM-2 FRET inh inactive | TEM-1 counter inactive | VIM-2 confirm 2 58
Cc1c(OCC(=O)NCc2ccncc2)ccc2c3c(c(=O)oc12)CCC3	VIM-2 inh 50 | IMP-1 inh-2 inactive | VIM-2 FRET inh inactive | TEM-1 counter inactive | VIM-2 confirm 2 57
COc1ccc(S(=O)(=O)NCc2ccc(C(=O)NCCCN3CCCC(C)C3)cc2)cc1 (centres undefined)	none (no result: SUMO HTRF inh)
Cc1c(C)c2c(OCC(=O)NCc3ccncc3)cc3c(c2oc1=O)CCC(C)(C)O3	VIM-2 inh 30.9 | IMP-1 inh-2 inactive | VIM-2 FRET inh inactive | TEM-1 counter inactive | VIM-2 confirm 2 40.9
CCOC(=O)N1CCN(C(=O)CN(C2CCCCC2)S(=O)(=O)c2ccc(Cl)cc2)CC1	none
